Screening data from PubChem.
Most compounds without a hit are left out; they make up all but 6.6% or so of the library.
H69AR growth 86K – growth inhibitors of human H69AR lung tumor cells | H69AR lung tumor viability, ATP luminescence, 72 h; stronger effect = lower value | viability, % at 10 µM | 85,000 tested, 6% active;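 active means viability at or below 40%; inactive means viability above 40%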;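 further: multidrug resistant small cell line overexpressing MRP-1 efflux transporter; 100% = mean luminescence of untreated control wells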
Fibroblast inh – blocks proliferation of human lung fibroblasts. LL 47 human lung fibroblast viability, ATP luminescence; stronger effect = lower value. viability, % at 10 µM. 85,000 tested, 1.1% active;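 active means viability at or below 50% in the single dose screen; inactive means viability above 50%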;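 further: compound exposure lasted 72 h before the ATP readout; 100% = median luminescence of untreated cell-only wells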
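test system = LL 47 human lung fibroblasts | amount = 1,150 fibroblasts seeded per well | medium = 15% FBS in IMEM | times = overnight cell rest, 72 h compound treatment at 37 °C | measured by = CellTiter-Glo luminescence measuring cellular ATP | read-out = viability percentage against median untreated-cell control | benchmarks = cell-only wells, no compound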
Jurkat viability – cytotoxic compounds reducing Jurkat cell viability; Jurkat E6.1 viability, ATP luminescence, 48 h; inhibition, % at 4 µM; 56,000 tested, 1.2% active; AID 463;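 active means inhibition above the mean inhibition of all tested compounds plus 3 SD, cut at about 28% in these data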
HUVEC prolif 384 – inhibitors of human endothelial cell proliferation; 86,000 tested, 1.1% active; HUVEC proliferation, CellTiter-Glo luminescence, 72 h; stronger effect = lower value; viability, % at 10 µM (by protocol);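 active means viability at or below 30%; inactive means viability above 30%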;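 further: 100% = median luminescence of DMSO-only cell control wells on each plate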
* = called active by the depositor; nt = no result shown.

SMILES	H69AR growth 86K	Fibroblast inh	Jurkat viability	HUVEC prolif 384
COc1cccc(-c2nc(CS(=O)CC(=O)NCc3ccccc3)c(C)o2)c1 (centres undefined)	98.8	99.4	5.8	90.2
O=C(Nc1nnc(-c2ccccc2SCc2ccccc2F)s1)Nc1ccccc1F	15.9*	26.2*	nt	65.8
Cc1cccc(N(C)C(=O)c2cc3cc4ccc(C)cc4nc3o2)c1	18.6*	67.7	10.3	60.4
CCOC(=O)c1cnc(SC2CC(=O)N(c3ccc(C)cc3)C2=O)nc1N (centres undefined)	98.2	89.6	nt	96.3
N=c1c(C(=O)NCc2ccco2)cc2c(=O)n3ccccc3nc2n1Cc1ccccc1	46.2	91.3	8.3	78.7
CCOC(=O)C1CCN(CC(=O)Nc2cc(C)nn2-c2nc3ccccc3s2)CC1	27.8*	94.4	nt	72.9
O=c1c2ccccc2nc2c3ccccc3c(NCc3ccco3)nn12	73.8	93.8	nt	81.6
CCOc1cccc2sc(NC(=O)c3ccc(Br)s3)nc12	29.8*	96.6	-0.3	86.1
Cc1ccc(-c2nc3cnccn3c2Nc2ccc3c(c2)OCCO3)o1	65.4	98.2	nt	95.5
CCc1ccc(NC(=O)c2ccccc2NC(=O)C2CCCO2)cc1 (centres undefined)	93.9	104.0	nt	88.2
CCCCN1C(=O)C(O)(CC(=O)c2ccco2)c2cc(Br)ccc21 (centres undefined)	21.2*	67.7	5.2	65.1
CCOc1cccc(NCc2cc3c(C(C)(C)C)nn(-c4ccccc4)c3[nH]c2=O)c1	48.1	90.6	nt	100.1
COc1ccc(OC)c2[nH]c(=O)c(CCNC(=O)c3ccc(Br)o3)cc12	79.2	92.8	-5.7	83.5
CC(C)n1cc(/C=C(\C#N)S(=O)(=O)c2ccccc2)c2ccccc21	33.7*	92.0	-3.2	85.7
COc1cc2c(cc1OC)C1(Nc3c-2c(Cc2ccccc2)nn3-c2ccccc2)C(=O)Nc2ccccc21 (centres undefined)	25.7*	85.3	nt	53.3
CCOC(=O)c1c(CN2CCN(C)CC2)oc2ccc(OC)cc12	88.4	105.3	-0.4	92.3
COC(=O)Nc1ccc(S(=O)(=O)N2CCCc3ccccc32)cc1	17.7*	53.2	88.5*	51.4
CCOc1ccc2nc(N3CCC(C(=O)N4CCN(c5ncccn5)CC4)CC3)sc2c1	38.3*	98.7	-3.0	109.8
CS(=O)(=O)c1nc(-c2cccs2)cc(C(F)(F)F)n1	1.5*	13.5*	nt	53.8
CC1=CC(C)(C)N(S(=O)(=O)c2ccc(C)cc2)c2cc(C)ccc21	34.5*	52.1	nt	44.0
O=S(=O)(Nc1cccc2nsnc12)c1ccccc1	96.7	101.2	nt	83.5
COc1ccc(NC(=O)Nc2nccs2)cc1	20.3*	85.8	19.3	57.2
COc1ccc(N2CCN(CC(O)c3c[nH]c4ccc(OC)cc34)CC2C)cc1 (centres undefined)	35.2*	77.1	12.1	93.7
CCCCn1c(=O)c(-[n+]2ccccc2)c([O-])c2ccccc21	89.6	100.6	nt	85.8
Cn1cnnc1SCC(=O)Nc1ccccc1	100.8	108.1	-2.5	97.0
SMILES	H69AR growth 86K	Fibroblast inh	Jurkat viability	HUVEC prolif 384
Cn1cc(Cl)nc1C(O)c1ccccc1 (centres undefined)	98.7	96.5	nt	94.8
COc1ccc(Nc2nnc(SCc3cc(=O)n4ccsc4n3)s2)cc1	75.5	107.9	nt	68.4
O=[N+]([O-])c1ccc(Sc2cccc3cccnc23)c([N+](=O)[O-])c1	1.6*	4.2*	nt	50.3
CCOC(=O)CSc1nc(C)c2ccc(C)cc2n1	86.3	107.0	nt	100.0
O=S(=O)(c1cccs1)N1CCN(CC(O)COc2cc(Cl)ccc2Cl)CC1 (centres undefined)	74.6	93.7	24.9	72.1
Cc1cc(NC(=O)CSc2cn(CCNC(=O)c3ccc(Cl)cc3)c3ccccc23)no1	83.7	101.1	-1.7	82.9
CCCC1C2C(=O)N(c3ccccc3OCC)C(=O)C2ON1c1ccccc1 (centres undefined)	84.0	94.5	nt	85.2
CCCN(CCC)C(=O)c1ccc2c(c1)N(Cc1ccccc1)C(=O)CS2=O (centres undefined)	85.3	88.1	-1.2	88.3
CCOC(=O)c1c(C)c(C(=O)N2CCc3ccccc3C2)c(C)n1CC	15.9*	91.7	18.2	69.8
CCNc1ccc(C(=O)OCC)cc1NC(=O)c1cccc(S(=O)(=O)N2CCOCC2)c1	98.9	101.5	2.1	87.0
Cc1ccc(OCC(O)CNS(=O)(=O)c2ccccc2C(=O)N2CCCCC2)cc1 (centres undefined)	84.3	97.0	11.2	99.7
Cc1cc(C)c(COCc2cc(/C=N/O)c(C)cc2C)cc1/C=N/O	18.2*	91.5	nt	74.3
Cc1cccc(-c2nc(CN3CCCC(C(=O)NC4CCCCCC4)C3)c(C)o2)c1 (centres undefined)	39.9*	93.9	5.2	34.8
O=C1/C(=C/c2ccc([N+](=O)[O-])cc2)C=C(c2ccccc2)N1c1ccc(O)cc1	26.1*	54.2	nt	9.9*
Fc1cccc(Cl)c1CSc1nnnn1-c1ccc2c(c1)OCO2	15.4*	92.5	9.3	88.6
COc1ccc(OC)c(Nc2cc(C)nc3nc(C)nn23)c1	21.6*	82.4	25.4	74.8
CCN1C(=O)/C(=C2/C=Cc3ccccc3N2C)OC1=S	27.9*	90.5	nt	88.3
Cc1sc2c(=O)n3c(nc2c1C(=O)NCCCN1CCOCC1)CCCCC3	81.4	100.8	-4.9	103.9
O=C(N1CCCCCC1)N1CCN(C(=O)N2CCOCC2)CC1	95.7	99.9	-1.9	96.4
CCOP(=O)(O)c1ccccc1OCCOc1ccccc1P(=O)(O)OCC	100.7	106.2	nt	103.7
CCc1cc2c(=O)c(-c3ccc4c(c3)OCCO4)coc2cc1OC(=O)c1ccco1	15.1*	91.1	-12.3	72.2
COc1cccc2sc(N3CCN(c4nc5ccccc5s4)CC3)nc12	3.2*	73.7	2.5	26.4*
CNC(=O)c1ccc(-c2sc3nc(N4CCOCC4)c4c(c3c2N)CCCC4)o1	20.5*	95.5	-2.2	30.1
CCCC1=C(C(=O)OCC)C(c2c(C)nn(-c3ccccc3)c2Cl)C(C#N)=C(N)O1 (centres undefined)	75.6	98.6	nt	93.4
CSc1ccc(/C=N/n2c(C)cc(C)cc2=O)cc1	101.4	99.9	0.3	100.2
Cc1sc2c(=O)n3c(nc2c1C(=O)NC1CCCCC1)CCCCC3	38.7*	94.5	nt	88.5
